Data as given in ChEMBL document CHEMBL4041526, “Discovery of 2H-Chromen-2-one Derivatives as G Protein-Coupled Receptor-35 Agonists” (J Med Chem, 2017).
Calls of active or inactive are those of the source. No cut-off for these calls is given here.

What was measured:
[1] = molecular target: T1, G-protein coupled receptor 35 (Homo sapiens, UniProt Q9HC97); assay: Agonist activity at GPR35 in human HT-29 cells assessed as induction of cell desensitization to 1 uM zaprinast preincubated for 1 hr followed by zaprinast stimulation measured after 8 minutes by DMR assay; type: cell-based
T1 sequence (Q9HC97 whole entry): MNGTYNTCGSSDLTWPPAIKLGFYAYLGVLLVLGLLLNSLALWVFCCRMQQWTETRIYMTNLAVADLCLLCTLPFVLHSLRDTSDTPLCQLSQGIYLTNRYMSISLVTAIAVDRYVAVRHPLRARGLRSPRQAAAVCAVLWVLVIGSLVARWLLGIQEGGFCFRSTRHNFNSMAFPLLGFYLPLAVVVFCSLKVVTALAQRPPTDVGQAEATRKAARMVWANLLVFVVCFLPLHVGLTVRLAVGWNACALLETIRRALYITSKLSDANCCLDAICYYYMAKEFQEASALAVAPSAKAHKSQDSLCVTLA
Summary of the method: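 Desensitization format in HT-29 cells on resonant waveguide grating biosensor plates, held in HBSS. […] Mean ± sd, two independent measurements, each with four replicates (n=8).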

[2] = molecular target: T1, G-protein coupled receptor 35; assay: Agonist activity at GPR35 in human HT-29 cells in presence of antagonist ML-145 by DMR assay; type: cell-based
Summary of the method: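 HT-29 DMR antagonist format: ML-145 was titrated against the coumarin agonist, each agonist given at its EC80–EC100 dose. Cells were kept in HBSS and equilibrated 1 h in the reader. IC50 was calculated from the DMR amplitude at 8 min post-stimulation. Mean ± sd, two independent measurements × four replicates (n=8).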

[3] = molecular target: T1, G-protein coupled receptor 35; assay: Agonist activity at GPR35 in human HT-29 cells by DMR assay; type: cell-based
Summary of the method: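 HT-29 cells with endogenous GPR35, grown in McCoy's 5A with 10% FBS at 37 °C/5% CO2, seeded overnight to a confluent monolayer on resonant waveguide grating biosensor plates. Cells were washed, kept in HBSS for 1 h in the reader, and given a 2 min baseline before compound addition. Mean ± sd, two independent runs × four replicates (n=8).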

[4] = molecular target: T1, G-protein coupled receptor 35; assay: Agonist activity at TEV protease cleavage site linked GAL4-VP16-fused GPR35 in human Tango GPR35-bla U2OS cells assessed as induction of TEV protease-tagged beta-arrestin recruitment incubated for 5 hrs by beta-lactamase reporter gene assay
[5] = molecular target: T1, G-protein coupled receptor 35; assay: Agonist activity at TEV protease cleavage site linked GAL4-VP16-fused GPR35 in human Tango GPR35-bla U2OS cells assessed as induction of TEV protease-tagged beta-arrestin recruitment incubated for 5 hrs by beta-lactamase reporter gene assay relative to zaprinast
[6] = molecular target: T1, G-protein coupled receptor 35; assay: Agonist activity at human GPR35 expressed in CHO-K1 cells after 90 mins by beta-arrestin 2 recruitment assay; type: cell-based
[7] = molecular target: T1, G-protein coupled receptor 35; assay: Agonist activity at human GPR35 expressed in CHO-K1 cells by DMR assay; type: cell-based
[8] = molecular target: T2, Type-1 angiotensin II receptor (Homo sapiens) (UniProt P30556); assay: Agonist activity at angiotensin AT1 receptor in human A549 cells at 1 uM preincubated for 1 hr followed by angiotensin 2 addition by DMR assay; type: cell-based
T2 sequence (whole entry): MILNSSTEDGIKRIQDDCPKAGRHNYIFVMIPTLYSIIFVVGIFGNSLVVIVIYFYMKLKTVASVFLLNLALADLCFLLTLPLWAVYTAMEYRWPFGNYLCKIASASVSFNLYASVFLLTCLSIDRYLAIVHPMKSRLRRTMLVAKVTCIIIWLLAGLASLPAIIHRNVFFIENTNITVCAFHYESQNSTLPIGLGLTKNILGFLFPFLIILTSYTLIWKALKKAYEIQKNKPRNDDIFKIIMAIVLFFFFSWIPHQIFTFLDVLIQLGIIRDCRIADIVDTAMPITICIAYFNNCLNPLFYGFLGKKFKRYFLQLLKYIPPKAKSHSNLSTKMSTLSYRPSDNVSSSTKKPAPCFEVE

[9] = molecular target: Beta-2 adrenergic receptor (Homo sapiens) (UniProt P07550); assay: Agonist activity at beta2 adrenergic receptor in human A431 cells at 1 uM preincubated for 1 hr followed by epinephrine addition by DMR assay; type: cell-based
Sequence of Beta-2 adrenergic receptor (Homo sapiens) (P07550 whole entry, looked up): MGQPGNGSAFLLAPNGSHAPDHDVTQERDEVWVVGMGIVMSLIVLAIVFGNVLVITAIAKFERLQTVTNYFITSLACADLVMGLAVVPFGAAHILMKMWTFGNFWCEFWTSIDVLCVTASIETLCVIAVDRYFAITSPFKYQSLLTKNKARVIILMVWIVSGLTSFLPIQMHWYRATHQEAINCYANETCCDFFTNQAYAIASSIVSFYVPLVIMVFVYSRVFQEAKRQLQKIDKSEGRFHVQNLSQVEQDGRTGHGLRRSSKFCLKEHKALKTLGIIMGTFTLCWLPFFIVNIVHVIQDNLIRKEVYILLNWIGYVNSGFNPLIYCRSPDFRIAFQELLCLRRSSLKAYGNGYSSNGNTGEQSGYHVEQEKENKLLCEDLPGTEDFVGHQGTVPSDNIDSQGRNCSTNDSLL

[10] = molecular target: Histamine H1 receptor (Homo sapiens) (UniProt P35367); assay: Agonist activity at histamine H1 receptor in human A431 cells at 1 uM preincubated for 1 hr followed by histamine addition by DMR assay; type: cell-based
Sequence of Histamine H1 receptor (Homo sapiens) (P35367 whole entry): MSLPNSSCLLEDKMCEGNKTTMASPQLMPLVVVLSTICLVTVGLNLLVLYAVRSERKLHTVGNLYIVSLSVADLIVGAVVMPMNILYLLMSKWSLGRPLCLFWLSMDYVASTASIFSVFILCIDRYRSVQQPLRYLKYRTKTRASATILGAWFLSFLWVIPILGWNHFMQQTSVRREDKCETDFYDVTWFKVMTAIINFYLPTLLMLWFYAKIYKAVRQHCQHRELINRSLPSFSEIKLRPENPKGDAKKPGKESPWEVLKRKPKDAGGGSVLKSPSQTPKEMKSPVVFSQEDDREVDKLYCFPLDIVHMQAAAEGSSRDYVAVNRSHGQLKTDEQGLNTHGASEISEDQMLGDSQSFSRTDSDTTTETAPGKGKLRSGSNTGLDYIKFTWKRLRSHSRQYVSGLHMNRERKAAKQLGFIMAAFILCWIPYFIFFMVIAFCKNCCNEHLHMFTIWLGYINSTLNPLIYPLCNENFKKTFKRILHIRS

[11] = molecular target: T3, B2 bradykinin receptor (Homo sapiens) (UniProt P30411); assay: Agonist activity at bradykinin B2 receptor in human A549 cells at 1 uM preincubated for 1 hr followed by bradykinin addition by DMR assay; type: cell-based
T3 sequence (whole entry): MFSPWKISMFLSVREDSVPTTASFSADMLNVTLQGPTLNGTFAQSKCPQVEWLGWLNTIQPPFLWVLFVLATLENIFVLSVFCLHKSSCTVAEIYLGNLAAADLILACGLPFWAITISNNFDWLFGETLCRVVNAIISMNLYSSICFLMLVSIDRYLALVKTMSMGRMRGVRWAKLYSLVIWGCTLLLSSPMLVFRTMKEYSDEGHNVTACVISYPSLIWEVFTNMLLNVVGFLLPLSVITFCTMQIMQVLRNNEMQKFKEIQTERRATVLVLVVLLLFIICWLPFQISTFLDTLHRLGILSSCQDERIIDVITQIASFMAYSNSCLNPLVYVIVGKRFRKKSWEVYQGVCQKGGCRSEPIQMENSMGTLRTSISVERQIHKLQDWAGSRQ

[12] = molecular target: Hydroxycarboxylic acid receptor 2 (Homo sapiens) (UniProt Q8TDS4); assay: Agonist activity at GPR109a receptor in human A431 cells at 1 uM preincubated for 1 hr followed by niacin addition by DMR assay; type: cell-based
Sequence of Hydroxycarboxylic acid receptor 2 (Homo sapiens) (Q8TDS4 whole entry): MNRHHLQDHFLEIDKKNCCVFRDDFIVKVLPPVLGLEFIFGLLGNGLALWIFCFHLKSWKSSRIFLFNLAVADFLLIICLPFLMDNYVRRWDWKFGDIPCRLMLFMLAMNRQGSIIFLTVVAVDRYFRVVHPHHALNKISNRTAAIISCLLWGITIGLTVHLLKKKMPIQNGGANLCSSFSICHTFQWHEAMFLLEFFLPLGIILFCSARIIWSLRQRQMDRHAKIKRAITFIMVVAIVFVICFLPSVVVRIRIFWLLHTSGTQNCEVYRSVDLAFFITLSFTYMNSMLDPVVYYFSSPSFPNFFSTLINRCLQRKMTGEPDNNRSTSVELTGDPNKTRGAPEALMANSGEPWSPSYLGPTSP

Row | SMILES | IC50 [1] | Activity [2] | EC50 ([3]; read-out: EC50) | also measured
1 | O=c1oc2c([N+](=O)[O-])c(O)c([N+](=O)[O-])cc2cc1-c1nnn[nH]1 | 13 nM | inactive | 14 nM | EC50 [4]: 288 nM; Efficacy [5]: 107%
2 | O=C(O)c1cc2ccccc2oc1=O [COUMARIN-3-CARBOXYLIC ACID] | 100000 nM | inactive | 92300 nM | –
3 | O=C(O)c1cc(=O)c2c(OCC(O)COc3cccc4oc(C(=O)O)cc(=O)c34)cccc2o1 [CROMOLYN] | – | – | – | EC50 [6]: 7000 nM; EC50 [7]: 52 nM
4 | COc1c(Br)cc2cc(-c3nnn[nH]3)c(=O)oc2c1[N+](=O)[O-] | 2820 nM | inactive | 2660 nM | –
5 | O=c1oc2ccccc2cc1-c1nn[nH]n1 | 5080 nM | inactive | 6760 nM | –
6 | COc1c(Br)cc2cc(C#N)c(=O)oc2c1Br | 590 nM | inactive | 8220 nM | –
7 | O=C(O)c1cc2cc(Br)cc([N+](=O)[O-])c2oc1=O | 3750 nM | inactive | 4270 nM | –
8 | N#Cc1cc2cc(Cl)ccc2oc1=O | 21400 nM | inactive | 21400 nM | –
9 | O=C(O)c1cc2cc(Cl)ccc2oc1=O | 13200 nM | inactive | 13500 nM | –
10 | O=C(O)c1cc2cc(Br)cc(Br)c2oc1=O | 1080 nM | inactive | 1750 nM | –
11 | O=c1oc2c(Br)c(O)c(Br)cc2cc1-c1nnn[nH]1 | 23 nM | inactive | 68 nM | EC50 ([3]; read-out: pEC50 (converted)): 66.7 nM; EC50 [4]: 1540 nM; Efficacy [5]: 126%
12 | O=C(O)c1cc2cc(Cl)cc(Cl)c2oc1=O | 2300 nM | inactive | 2020 nM | –
13 | O=C(O)c1cc2cc(Br)c(O)c([N+](=O)[O-])c2oc1=O | 31 nM | inactive | 51 nM | EC50 [4]: 479 nM; Efficacy [5]: 111%
14 | COc1c(Br)cc2cc(-c3nnn[nH]3)c(=O)oc2c1Br | 460 nM | inactive | 1410 nM | EC50 [4]: 14100 nM; Efficacy [5]: 86.4%
15 | O=c1oc2c(Br)cc(Br)cc2cc1-c1nnn[nH]1 | 380 nM | inactive | 930 nM | EC50 [4]: 7050 nM; Efficacy [5]: 81.3%
16 | N#Cc1cc2cc(Br)cc([N+](=O)[O-])c2oc1=O | 650 nM | inactive | 700 nM | –
17 | O=c1oc2cc(O)c(Br)cc2cc1-c1nnn[nH]1 | 483 nM | inactive | 710 nM | –

Row | SMILES | IC50 [1] | Activity [2] | EC50 ([3]; read-out: EC50) | also measured
18 | N#Cc1cc2cc(Br)cc(Br)c2oc1=O | 14900 nM | inactive | 17700 nM | –
19 | N#Cc1cc(NC(=O)C(=O)O)c(Cl)c(NC(=O)C(=O)O)c1 [LODOXAMIDE] | – | – | – | EC50 [6]: 4000 nM
20 | N#Cc1cc2cc(Br)c(O)c(Br)c2oc1=O | 2890 nM | inactive | 2330 nM | –
21 | O=c1oc2c([N+](=O)[O-])c(O)c(Br)cc2cc1-c1nnn[nH]1 | 8.6 nM | inactive | 5.8 nM | Activity [8]: inactive; Activity [1]: Dose-dependent effect; Activity [9]: inactive; Activity [10]: inactive; Activity [11]: inactive; EC50 [4]: 197 nM; Efficacy [5]: 104%; Activity [12]: inactive
22 | COc1c(Br)cc2cc(C#N)c(=O)oc2c1[N+](=O)[O-] | 1690 nM | inactive | 2910 nM | –
23 | N#Cc1cc2cc(Br)c(O)cc2oc1=O | 9330 nM | inactive | 9270 nM | –
24 | N#Cc1cc2ccccc2oc1=O | – | – | – | EC50 [3]: Not Active
25 | COc1cc2oc(=O)c(-c3nnn[nH]3)cc2cc1Br | 14100 nM | inactive | 14800 nM | –
26 | COc1c(Br)cc2cc(C(=O)O)c(=O)oc2c1Br | 750 nM | inactive | 890 nM | –
27 | O=c1oc2c([N+](=O)[O-])cc(Br)cc2cc1-c1nnn[nH]1 | 330 nM | inactive | 330 nM | –
28 | N#Cc1cc2cc(Cl)cc(Cl)c2oc1=O | 8610 nM | inactive | 8610 nM | –
29 | O=C(O)c1cc2cc(Br)ccc2oc1=O | 11300 nM | inactive | 10800 nM | –
30 | O=C(O)c1cc2cc(Br)c(O)cc2oc1=O | 3760 nM | inactive | 4340 nM | –
31 | CCCOc1ccccc1-c1nc2[nH]nnc2c(=O)[nH]1 | – | – | – | Efficacy [5]: 100%
32 | CC(C)c1ccc2oc3nc(N)c(C(=O)O)cc3c(=O)c2c1 [AMLEXANOX] | – | – | – | EC50 [6]: 4000 nM
33 | O=C(O)c1cc2cc(Br)c(O)c(Br)c2oc1=O | 56 nM | inactive | 150 nM | EC50 [4]: 3630 nM; Efficacy [5]: 168%
